Experimental data reported in publication PMC3447631 (Chemistry & biology, 2012).
Converted amounts (≈) assume the structure as drawn. Blank lines part the entries; values can stand above or below the molecule they belong to.

Columns and labels:
[1] = test system: human insulin promoter; test: Human insulin promoter-GFP transgene assay in T6PNE cells; format: cell-based; settings: for effect of reported HNF4α ligands on insulin promoter activity: 48 hours, 0.5 μM or 1 μM tamoxifen
How it was run: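 T6PNE cells carry a lentiviral human insulin promoter–GFP transgene. Cells were treated for 48 hours; where stated, tamoxifen was 0.5 or 1 μM and fatty acids 0.12 mM. The green channel was imaged and percent GFP+ cells normalized to total cells per well.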

[2] = biological target: T1, HNF4α (Homo sapiens, UniProt P41235); test: DARTS assay in HepG2 cells; format: binding; settings: HepG2, 20μM, 24hr, subtilisin
T1 sequence (P41235 1-474): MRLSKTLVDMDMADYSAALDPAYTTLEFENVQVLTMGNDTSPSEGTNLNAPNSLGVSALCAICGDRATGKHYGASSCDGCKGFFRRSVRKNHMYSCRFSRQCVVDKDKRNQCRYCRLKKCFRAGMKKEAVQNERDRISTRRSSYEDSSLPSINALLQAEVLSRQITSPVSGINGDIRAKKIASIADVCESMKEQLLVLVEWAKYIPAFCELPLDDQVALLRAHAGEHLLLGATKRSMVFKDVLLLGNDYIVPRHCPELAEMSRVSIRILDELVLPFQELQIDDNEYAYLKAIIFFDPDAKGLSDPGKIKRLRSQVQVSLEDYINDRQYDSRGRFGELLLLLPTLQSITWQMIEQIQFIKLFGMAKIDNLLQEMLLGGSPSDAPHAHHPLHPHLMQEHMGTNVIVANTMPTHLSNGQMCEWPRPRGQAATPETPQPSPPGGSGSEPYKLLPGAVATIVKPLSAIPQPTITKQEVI
How it was run: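 DARTS: HepG2 cells were treated with DMSO or test compound at 20μM for 24hr. Read-out is the ligand-induced change in HNF4α sensitivity to proteolysis.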

[3] = biological target: T2, HNF4α DNA binding (Homo sapiens, UniProt P41235); test: HNF4α DNA binding, HNF TransAM ELISA on HepG2 nuclear extracts; format: cell-based; settings: HepG2 incubated overnight with compound
T2 sequence (P41235 1-474): T1 sequence (P41235 1-474)
How it was run: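 HepG2 cells were incubated overnight with test compound. Nuclear protein extracts (5μg) were added to wells bearing an oligonucleotide with an HNF4α binding site. Bound HNF4α was detected with an anti-HNF4α antibody (ELISA). Mean ± SD, n=3 biological replicates; Student's t-test.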

[4] = test system: endogenous insulin promoter; test: Endogenous insulin mRNA; format: cell-based, human; settings: for effect on endogenous insulin expression / insulin promoter activity: T6PNE cells; for effect of fatty acid on insulin gene expression (quantitative RT-PCR): T6PNE, 1μM tamoxifen, 48 hours
How it was run: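 Q-PCR of endogenous insulin mRNA in T6PNE cells after 48 h exposure to test compound across a concentration series. For fatty acids, cells got 1μM tamoxifen plus fatty acid or DMSO vehicle for 48 hours before RNA harvest. Insulin mRNA was normalized to GAPDH or 18S rRNA; mean ± SE, n=3.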

[5] = test system: PPARγ; format: cell-based; settings: PPRE-Luc, HeLa
How it was run: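 HeLa cells were co-transfected with a PPRE-Luc reporter, with or without a PPARγ expression vector, then treated with test compound. Read-out was luciferase activity; mean ± SE, n=3.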

[6] = biological target: PPARα (Homo sapiens, UniProt Q07869); test: PPRE-luciferase reporter assay with PPARα co-transfection; format: cell-based
Chain of PPARα (Q07869 whole entry, species assumed): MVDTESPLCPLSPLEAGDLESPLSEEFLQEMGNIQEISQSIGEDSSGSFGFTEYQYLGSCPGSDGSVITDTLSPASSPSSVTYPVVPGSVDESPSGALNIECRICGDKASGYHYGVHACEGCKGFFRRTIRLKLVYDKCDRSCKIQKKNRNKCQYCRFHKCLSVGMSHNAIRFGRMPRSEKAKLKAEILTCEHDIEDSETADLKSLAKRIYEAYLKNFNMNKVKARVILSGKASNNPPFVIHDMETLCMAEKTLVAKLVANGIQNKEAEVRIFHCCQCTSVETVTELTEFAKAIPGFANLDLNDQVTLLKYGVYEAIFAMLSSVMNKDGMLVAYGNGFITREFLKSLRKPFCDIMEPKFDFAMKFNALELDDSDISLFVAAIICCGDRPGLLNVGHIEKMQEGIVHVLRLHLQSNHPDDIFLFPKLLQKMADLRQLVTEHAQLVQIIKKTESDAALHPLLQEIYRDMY

[7] = biological target: PPARδ (Homo sapiens, UniProt Q03181); test: PPRE-luciferase reporter assay with PPARδ co-transfection; format: cell-based
Chain of PPARδ (Q03181 whole entry, species assumed): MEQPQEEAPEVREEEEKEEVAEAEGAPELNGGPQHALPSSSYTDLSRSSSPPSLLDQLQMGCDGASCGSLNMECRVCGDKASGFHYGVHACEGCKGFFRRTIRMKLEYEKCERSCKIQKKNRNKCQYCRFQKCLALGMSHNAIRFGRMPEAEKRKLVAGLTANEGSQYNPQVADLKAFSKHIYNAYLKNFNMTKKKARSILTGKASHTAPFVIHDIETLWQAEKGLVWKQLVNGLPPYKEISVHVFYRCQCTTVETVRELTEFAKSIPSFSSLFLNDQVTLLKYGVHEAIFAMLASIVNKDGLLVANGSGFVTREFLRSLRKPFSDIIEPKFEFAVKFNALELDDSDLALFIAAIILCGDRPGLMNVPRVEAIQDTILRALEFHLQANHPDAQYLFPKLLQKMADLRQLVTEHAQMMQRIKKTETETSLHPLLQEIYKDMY

[8] = biological target: full-length HNF4α (Rattus norvegicus, UniProt P22449); test: Direct binding by quenching of HNF4α aromatic amino acid fluorescence; settings: Hill equation analysis
Chain of full-length HNF4α (P22449 whole entry): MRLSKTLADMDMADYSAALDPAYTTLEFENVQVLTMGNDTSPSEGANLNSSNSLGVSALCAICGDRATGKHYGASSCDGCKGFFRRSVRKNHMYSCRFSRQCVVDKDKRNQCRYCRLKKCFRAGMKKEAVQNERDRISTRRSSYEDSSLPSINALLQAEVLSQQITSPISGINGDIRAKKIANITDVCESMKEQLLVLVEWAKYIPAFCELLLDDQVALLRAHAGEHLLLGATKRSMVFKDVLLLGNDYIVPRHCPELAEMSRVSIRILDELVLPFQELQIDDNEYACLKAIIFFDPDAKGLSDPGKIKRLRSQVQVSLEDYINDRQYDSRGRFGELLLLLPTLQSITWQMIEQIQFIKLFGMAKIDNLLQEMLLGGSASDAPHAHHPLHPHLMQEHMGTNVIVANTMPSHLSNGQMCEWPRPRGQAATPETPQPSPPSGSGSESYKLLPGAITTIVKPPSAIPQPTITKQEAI

[9] = test system: HNF4α gene expression; test: HNF4α mRNA expression in T6PNE cells; format: cell-based, human
[10] = test system: HNF4α gene expression; test: HNF4α mRNA expression in MIN6 cells; format: cell-based, murine; settings: for effect of fatty acid on HNF4α gene in MIN6: 0.08mM Oleate or 0.02mM Palmitate, 110 days
[11] = test system: HNF4α gene expression; test: HNF4α mRNA expression in HepG2 cells; format: cell-based; settings: 48 hours
How it was run: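 HNF4α mRNA in treated HepG2 cells measured by Q-PCR and normalized to 18S rRNA. Differences in expression assessed by Student's t-test.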

[12] = test system: p57Kip2 expression; test: Kip2 mRNA in T6PNE cells; format: cell-based, human
How it was run: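 Kip2 mRNA in T6PNE cells measured by Q-PCR, normalized to 18s rRNA. Treated and DMSO vehicle cells were compared by Student's t-test.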

[13] = test system: E47 and PDX-1 binding to the human insulin promoter; test: ChIP of E47 and PDX-1 on the human insulin promoter in T6PNE cells; format: cell-based; settings: 5μM, 48 hours
How it was run: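 T6PNE cells were given 1μM tamoxifen plus DMSO or 5μM test compound for 48 hours. ChIP used anti-E47 and anti-PDX-1 antibodies, followed by Q-PCR with primers for the E-box and A-box elements of the insulin promoter. Treated and vehicle binding were compared by Student's t-test.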

[14] = Plasma stability; format: in vitro ADME; settings: after 3 h
[15] = Hepatic microsomal stability; format: in vitro ADME; settings: after 1.25 h
[16] = Plasma protein binding; format: in vitro ADME; settings: after 4 h
[17] = Solubility; format: physicochemical
[18] = test system: modified estrogen receptor (E47MER); test: Counterscreen: prevention of E47MER translocation; format: cell-based
[19] = test system: tumor cell lines; test: Toxicity to tumor cell lines versus cultured primary cells in vitro; format: cell-based
[20] = test system: INS1 and INS2 genes; test: Insulin gene mRNA in MIN6 cells after prolonged fatty acid exposure; format: cell-based, murine; settings: 0.08mM Oleate or 0.02mM Palmitate, 110 days

Molecule: 3-methyl-2-nitronaphthofuran [Compound 5]
effect of reported HNF4α ligands on insulin promoter activity [1]: none of these compounds had consistent and robust effects

effect on HNF4α protease sensitivity (DARTS) [2]: no effect
effect on HNF4α DNA binding [3]: inactive
Molecule: Cc1nc2ccccc2n1Cc1cc([N+](=O)[O-])ccc1O [BI6018]
activity in the insulin promoter assay [1]: inactive

Molecule: Cc1nc2ccccc2n1S(=O)(=O)c1cc([N+](=O)[O-])ccc1Cl [BIM5078, 1-(2′-chloro-5′-nitrobenzenesulfonyl)-2-methylbenzimidazole]
IC50 ([4]; Homo sapiens, 48 h, read-out: IC50, inhibition of endogenous insulin expression): 930 nM
effect on endogenous insulin expression / insulin promoter activity [4]: had activity
PPRE activation enhanced by co-transfection with PPARγ expression vector [5]: ~4 fold
activity as PPARγ agonist [5]: had activity as PPARγ agonists
PPRE activation ([5]; without PPARγ expression vector): 2 fold
luciferase activity with PPARα co-transfected [6]: no change in luciferase activity
luciferase activity with PPARδ co-transfected [7]: no change in luciferase activity
Hill coefficient of binding [8]: 0.9 ± 0.3
effect on HNF4α expression in T6PNE ([9]; 48 hours): potently repressed
effect on HNF4α expression in MIN6 ([10]; 5 hours): potently repressed
effect on HNF4α expression in HepG2 [11]: potently repressed
effect on Kip2 expression [12]: potently decreased
association of E47 with the distal (E2) E-box of the insulin promoter [13]: significantly decreased
association of PDX-1 at A-boxes (A1, A3, A5) of the insulin promoter [13]: significantly decreased
plasma stability, remaining [14]: 8%
microsomal stability, remaining [15]: 32%
binding to plasma proteins, bound [16]: 98%
solubility at 18 h [17]: 0.17 µg/mL (≈ 0.483 µM)
effect on HNF4α protease sensitivity (DARTS) [2]: induced altered HNF4α protease sensitivity
effect on HNF4α DNA binding [3]: active but less potent
estrogenic antagonism / tamoxifen-like activity (E47MER translocation) [18]: passed the counterscreen
toxicity to tumor cell lines in vitro [19]: toxic

Hill coefficient of binding [8]: 0.6 ± 0.1
effect on HNF4α protease sensitivity (DARTS) [2]: no effect
effect on HNF4α DNA binding [3]: inactive
Molecule: CCCCCS(=O)(=O)NC(=O)c1ccc2nc(C)n(Cc3ccc(Cl)cc3Cl)c2c1 [FK614, reference compound]
effect on endogenous insulin expression / insulin promoter activity [4]: no effect
activity as PPARγ agonist [5]: had activity as PPARγ agonists
effect on Kip2 expression [12]: no effect

Molecule: CC(C)(CCCCCCCCCCC(C)(C)CC(=O)O)CC(=O)O [Medica-16, 3,3,14,14-tetramethylhexadecanedioic acid]
effect of reported HNF4α ligands on insulin promoter activity [1]: none of these compounds had consistent and robust effects

Molecule: CC(=O)O [acetic]
effect of fatty acid on insulin gene expression (quantitative RT-PCR) [4]: did not have an effect

Molecule: CCCC(=O)O [butyric]
effect of fatty acid on insulin gene expression (quantitative RT-PCR) [4]: did not have an effect

estrogenic antagonism / tamoxifen-like activity (E47MER translocation) [18]: estrogenic antagonists
Molecule: O=[N+]([O-])c1ccc2nc(-c3ccco3)[nH]c2c1 [compound 5816458]

Molecule: CCCCC/C=C\C/C=C\CCCCCCCC(=O)O [linoleic acid]
effect of fatty acid on insulin gene expression (quantitative RT-PCR) [4]: inhibited

Molecule: CCCCCCCC/C=C\CCCCCCCC(=O)O [oleate, reference compound]
effect of fatty acid on HNF4α gene in MIN6 [10]: inhibited
effect on INS2 gene in MIN6 [20]: inhibited

Molecule: CCCCCCCCCCCCCCCC(=O)O [palmitate, reference compound]
effect of fatty acid on insulin gene expression (quantitative RT-PCR) [4]: dose-dependent decrease
effect of fatty acid on HNF4α mRNA levels in T6PNE ([9]; 48 hour treatment, with tamoxifen): significantly inhibited
effect of fatty acid on HNF4α gene in MIN6 [10]: inhibited
effect on INS2 gene in MIN6 [20]: inhibited
